Results as given in article PMC6099197 (Clinical Pharmacology and Therapeutics, 2017).

What was measured:
[1] = In vitro solubility in aqueous buffered solutions and biorelevant media; format: physicochemical; conditions: for solubility at 24 h: thermodynamic from solid
Method in brief: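 Crystalline succinate salt of test compound (~763 mg, ~600 mg free-form equivalent) added to 250 mL of 50 mM aqueous buffer (HCl/KCl pH 2.0, acetate pH 4.5, phosphate pH 6.8 or 7.5) or FaSSIF v1 (pH 6.5, 3 mM taurocholate, 0.75 mM lecithin) or FeSSIF v1 (pH 5.0, 15 mM bile salt). Held at 37 ± 1°C with magnetic stirring. Liquid separated at 24 h and assayed by HPLC. Top tested level 2.4 mg/mL; triplicate, mean reported.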

[2] = Food effect study A2103, single-dose PK in healthy volunteers; format: in vivo, human; conditions: single 600 mg dose
pKa = format: physicochemical

- solubility ([1]; acidic media): ≤ 200 mg/mL
- solubility at 24 h ([1]; aqueous buffered solution, 37 °C, pH 2, aqueous buffer): > 2400 µg/mL
- solubility at 24 h ([1]; biorelevant medium FaSSIF v1, 37 °C, pH 6.5, fassif): > 2400 µg/mL
- solubility at 24 h ([1]; biorelevant medium FeSSIF v1, 37 °C, pH 5, fessif): > 2200 µg/mL
- half-life ([2]; both, human, plasma, oral, 600 mg, T1/2, Geo-mean (CV% Geo-mean), fed state (high-fat, high-calorie meal)): 2020 min
- Tmax fed minus fasted, difference of the medians (90% CI) [2]: 1 (–2, 8) h
- pKa (pKa; pKa1 (base)): 8.6
- pKa (pKa; pKa2 (base)): 5.5
Structure (SMILES): CN(C)C(=O)c1cc2cnc(Nc3ccc(N4CCNCC4)cn3)nc2n1C1CCCC1 [Ribociclib]
